In assay [1] the target is T1, Alpha-1D adrenergic receptor (Rattus norvegicus) (UniProt P23944).
T1 sequence (whole entry): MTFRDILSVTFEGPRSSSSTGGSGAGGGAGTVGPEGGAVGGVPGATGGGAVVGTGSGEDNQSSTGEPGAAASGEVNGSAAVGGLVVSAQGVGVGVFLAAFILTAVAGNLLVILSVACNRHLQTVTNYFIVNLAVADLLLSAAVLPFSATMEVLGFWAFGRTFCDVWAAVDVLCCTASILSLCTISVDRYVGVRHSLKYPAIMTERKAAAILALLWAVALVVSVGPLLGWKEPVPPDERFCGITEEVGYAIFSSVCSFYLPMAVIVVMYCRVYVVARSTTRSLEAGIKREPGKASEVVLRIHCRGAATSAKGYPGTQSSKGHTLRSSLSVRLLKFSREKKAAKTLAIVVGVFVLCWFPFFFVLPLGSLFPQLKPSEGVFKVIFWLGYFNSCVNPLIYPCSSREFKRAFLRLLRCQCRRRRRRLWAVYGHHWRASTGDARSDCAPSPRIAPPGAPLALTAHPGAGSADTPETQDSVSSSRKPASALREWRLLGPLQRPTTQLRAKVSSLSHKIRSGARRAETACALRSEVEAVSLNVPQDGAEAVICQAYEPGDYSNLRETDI
Kind of assay: Antagonist activity at alpha1D adrenoceptor in Wistar rat thoracic aorta assessed as noradrenaline-induced contractions after 30 mins.

For assay [2], the species on record is Rattus norvegicus. Kind of assay: Selectivity ratio of Kb for alpha1B adrenoceptor in Wistar rat spleen to Kb for alpha1A adrenoceptor in Wistar rat vas deferans. It counts as tissue-based.
For assay [3], the target named is T2, Alpha-1B adrenergic receptor (Rattus norvegicus) (UniProt P15823).
T2 sequence (whole entry): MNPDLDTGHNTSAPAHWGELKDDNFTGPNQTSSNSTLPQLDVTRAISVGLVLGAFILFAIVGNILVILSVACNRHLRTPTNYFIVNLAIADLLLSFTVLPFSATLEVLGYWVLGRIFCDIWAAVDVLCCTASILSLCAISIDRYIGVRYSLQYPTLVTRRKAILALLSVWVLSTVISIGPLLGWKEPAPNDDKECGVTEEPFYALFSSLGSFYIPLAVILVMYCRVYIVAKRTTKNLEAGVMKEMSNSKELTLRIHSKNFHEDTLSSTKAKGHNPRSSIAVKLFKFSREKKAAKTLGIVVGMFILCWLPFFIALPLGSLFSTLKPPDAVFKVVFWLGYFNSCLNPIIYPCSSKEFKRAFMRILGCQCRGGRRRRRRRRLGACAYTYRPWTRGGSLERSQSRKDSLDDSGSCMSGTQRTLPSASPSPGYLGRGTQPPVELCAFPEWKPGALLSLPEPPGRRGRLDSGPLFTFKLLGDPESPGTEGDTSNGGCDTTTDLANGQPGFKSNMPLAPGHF
Kind of assay: Antagonist activity at alpha1B adrenoceptor in Wistar rat spleen assessed as phenylephrine-induced contractions after 30 mins. The method in brief: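 Spleen strips (bisected longitudinally) in Krebs with 4 µM propranolol, 1 g resting tension, 2 h equilibration. Cumulative phenylephrine curves recorded isometrically at 30 min intervals, the first discarded and the second used as control. Antagonist pre-equilibrated 30 min before a repeat agonist curve.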

Assay [4] is filed under the species Rattus norvegicus. Kind of assay: Selectivity ratio of Kb for alpha1D adrenoceptor in Wistar rat thoracic aorta to Kb for alpha1A adrenoceptor in Wistar rat vas deferans. It counts as tissue-based.
Assay [5] has as its target T3, Alpha-1B adrenergic receptor (Homo sapiens, UniProt P35368).
T3 sequence (P35368 whole entry): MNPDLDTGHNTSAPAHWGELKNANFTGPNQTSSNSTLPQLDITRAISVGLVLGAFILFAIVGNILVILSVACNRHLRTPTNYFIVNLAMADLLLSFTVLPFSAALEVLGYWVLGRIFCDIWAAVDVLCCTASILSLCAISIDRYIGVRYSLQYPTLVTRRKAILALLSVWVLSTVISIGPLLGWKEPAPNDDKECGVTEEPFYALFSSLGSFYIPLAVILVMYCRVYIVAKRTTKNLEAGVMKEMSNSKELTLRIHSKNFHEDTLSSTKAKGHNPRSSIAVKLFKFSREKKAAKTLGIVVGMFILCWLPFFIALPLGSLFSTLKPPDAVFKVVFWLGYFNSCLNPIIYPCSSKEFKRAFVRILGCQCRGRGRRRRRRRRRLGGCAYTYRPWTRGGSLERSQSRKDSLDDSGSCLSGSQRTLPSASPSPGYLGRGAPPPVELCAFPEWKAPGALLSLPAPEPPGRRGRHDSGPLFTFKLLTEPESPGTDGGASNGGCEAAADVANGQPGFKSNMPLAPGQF
Kind of assay: Displacement of [3H]prazosin from human recombinant alpha1B adrenoceptor expressed in CHO cells after 30 mins by liquid scintillation counting. It counts as cell-based. A digest of the protocol:
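CHO cells were stably transfected by electroporation with each human α1 subtype. Membranes (70 µg protein) were incubated in 50 mM Tris pH 7.4 with 0.1–0.4 nM [3H]prazosin and competitor (1 pM–1 µM) for 30 min at 25 °C. Nonspecific binding with 10 µM tamsulosin. Filtration and scintillation counting. pKi from 2–3 experiments in duplicate.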
(In a radioligand displacement assay an active substance lowers the binding of a labelled ligand.)

The target of assay [6] is T4, Alpha-1A adrenergic receptor (Homo sapiens, UniProt P35348).
T4 sequence (P35348 whole entry): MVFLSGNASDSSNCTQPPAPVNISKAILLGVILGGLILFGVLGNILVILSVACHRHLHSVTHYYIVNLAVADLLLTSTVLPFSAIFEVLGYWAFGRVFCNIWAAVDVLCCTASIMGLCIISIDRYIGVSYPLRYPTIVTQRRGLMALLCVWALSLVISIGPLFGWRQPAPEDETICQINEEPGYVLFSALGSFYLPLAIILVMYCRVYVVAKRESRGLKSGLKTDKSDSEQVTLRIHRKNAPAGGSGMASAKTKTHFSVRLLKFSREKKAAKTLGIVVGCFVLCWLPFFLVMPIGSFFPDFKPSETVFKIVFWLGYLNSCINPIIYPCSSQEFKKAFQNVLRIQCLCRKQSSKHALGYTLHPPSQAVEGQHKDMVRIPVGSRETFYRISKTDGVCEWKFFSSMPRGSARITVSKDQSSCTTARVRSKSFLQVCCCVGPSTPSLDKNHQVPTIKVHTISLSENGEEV
Kind of assay: Displacement of [3H]prazosin from human recombinant alpha1A adrenoceptor expressed in CHO cells after 30 mins by liquid scintillation counting.

Usually pKb stands for the Kb on a negative log10 scale, so that one unit is a factor of ten. What is called Ki is a dissociation constant, usually derived from enzyme kinetics or from competition with a known ligand.

For `COc1ccccc1N1CCN(CC2COC3(CCN(c4ccccn4)CC3)O2)CC1` (stereo unspecified), the figures for the pKb in assay [1] and in assay [3] were 6.87 and 7.86, respectively. Besides, the values for the Ratio in the assay filed under Rattus norvegicus [2] and in the assay filed under Rattus norvegicus [4] were 1.7 and 0.17, respectively. The inhibitory constant (Ki) was 1000 nM in assay [5] and 17.8 nM in assay [6].

Take `COc1ccccc1N1CCN(CC2COC3(CCN(C(=O)c4ccccc4)CC3)O2)CC1` (stereo unspecified): the pKb in assay [1] came to 7.45; in assay [3] it was 8.19. For the same molecule, the Ratio stood at 3.02 in the assay filed under Rattus norvegicus [2] and 0.55 in the assay filed under Rattus norvegicus [4]. The results for the Ki in assay [5] and in assay [6] were 67.6 nM and 10.7 nM, respectively.

On to `COc1ccccc1N1CCN(CC2COC3(CCN(S(=O)(=O)c4cccs4)CC3)O2)CC1` (stereo unspecified), for which the negative-log Kb (pKb) was found to be 7.27 in assay [1] and 8.05 in assay [3]. Also, the results for the Ratio in the assay listed under Rattus norvegicus [2] and in the assay filed under Rattus norvegicus [4] were 3.89 and 0.64, respectively. Further, the Ki in assay [5] was 85.1 nM; in assay [6], 7.94 nM.

Turning to `COc1ccccc1N1CCN(CC2COC3(CCN(C(=O)C(F)(F)F)CC3)O2)CC1` (stereo unspecified), the pKb in assay [1] was 7.5; in assay [3] it was 8. Besides, the Ratio came to 10.7 in the assay filed under Rattus norvegicus [2] and 3.39 in the assay filed under Rattus norvegicus [4]. The figures for the Ki in assay [5] and in assay [6] were 1000 nM and more than 1000 nM, respectively.

With `COc1ccccc1N1CCN(CC2COC3(CCN(C(=O)c4ccc(C(F)(F)F)cc4)CC3)O2)CC1` (stereo unspecified), the pKb is 7.29 in assay [1] and 8.33 in assay [3]. In addition, the Ratio in the assay listed under Rattus norvegicus [2] is 3.47; in the assay listed under Rattus norvegicus [4] it was 0.31. For the same molecule, the figures for the Ki in assay [5] and in assay [6] were 63.1 nM and 10.2 nM, respectively.

For the molecule `CCCCNC(=O)N1CCC2(CC1)OCC(CN1CCN(c3ccccc3OC)CC1)O2` (stereo unspecified), the negative logarithm of the Kb (pKb) was 7.29 in assay [1] and 7.4 in assay [3]. The results for the Ratio in the assay listed under Rattus norvegicus [2] and in the assay listed under Rattus norvegicus [4] were 1.04 and 0.81, respectively. Besides, the figures for the Ki in assay [5] and in assay [6] were 240 nM and 20 nM, respectively.

For the origin of these results see ChEMBL document CHEMBL3351355, “Structure-affinity/activity relationships of 1,4-dioxa-spiro[4.5]decane based ligands at α1 and 5-HT1A receptors” (Eur J Med Chem, 2014).
